The values below come from ChEMBL document CHEMBL1124468, “N-(fluoroethyl)(imidazolylphenyl)formamidines. The issue of the active species of mifentidine” (J Med Chem, 1989).

Data set [1] is described as follows: Dissociation constant for imidazole ring. The data set is classed as physicochemical. In short, it runs like this: (§1)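 Macroscopic ionization constants (pKa) by potentiometric titration of compound dissolved in previously boiled distilled water with 2 mL methanol; titrated with 0.1 N KOH in 0.1-equivalent additions, pH read at equilibrium after each addition.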

The nature of data set [2]: Dissociation constant for formamidine ring. The data set is classed as physicochemical. In short, it runs like this: as §1
Data set [3] can be described thus: Percent of monocationic species at a pH of 6.5 was determined. In short, it runs like this: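 Monocationic percentage at pH 6.5 computed with the Henderson-Hasselbach equation from pKa values measured by potentiometric titration with 0.1 N KOH in water containing a little methanol.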
The target in data set [4] is Histamine H2 receptor (Cavia porcellus) (UniProt P47747). The experiment in a line: Antagonist activity against histamine H2 receptor was evaluated in guinea pig atria; value ranges from (40.2-93.3) x10E-9. The data set is classed as functional. In short, it runs like this:
(§2)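 Spontaneously beating atria from male Dunkin-Hartley guinea pigs (400–500 g) in oxygenated (O2/CO2 95:5) McEwen's solution, pH 6.5, 32 °C; rate recorded by instantaneous rate meter. Cumulative histamine up to maximal chronotropic response; antagonist equilibrated 60 min. K_B = [B]/(DR − 1), DR being histamine dose ratios at half-maximal response with and without several antagonist concentrations; multiple-regression evaluation.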

For data set [5] the target is unchanged. Put plainly: Antagonist activity against histamine H2 receptor was evaluated in guinea pig atria; value ranges from (3.8-119)x10E-9. The data set is classed as functional. In short, it runs like this: as §2
Data set [6] is described as follows: Dissociation constant for imidazole ring; ND means not determined because of product insolubility. The data set is classed as physicochemical. In short, it runs like this: as §1
Data set [7] deals with Histamine H2 receptor (Cavia porcellus) (UniProt P47747). The experiment in a line: Antagonist activity against histamine H2 receptor was evaluated in guinea pig atria; value ranges from (3.6-16.1)x10E-9. The data set is classed as functional. In short, it runs like this:
as §2

Sequence of Histamine H2 receptor (Cavia porcellus) (P47747 whole entry): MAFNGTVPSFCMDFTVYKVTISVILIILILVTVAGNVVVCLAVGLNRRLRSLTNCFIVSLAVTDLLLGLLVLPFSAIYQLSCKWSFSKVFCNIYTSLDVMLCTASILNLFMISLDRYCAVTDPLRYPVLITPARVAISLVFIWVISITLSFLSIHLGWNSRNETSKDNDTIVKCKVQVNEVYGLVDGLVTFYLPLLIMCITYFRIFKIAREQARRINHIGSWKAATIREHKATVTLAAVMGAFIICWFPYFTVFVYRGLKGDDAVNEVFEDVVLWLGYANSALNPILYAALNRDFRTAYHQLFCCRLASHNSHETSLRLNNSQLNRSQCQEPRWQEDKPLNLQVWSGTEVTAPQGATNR

Turning to `CC/N=C/Nc1ccc(-c2c[nH]cn2)cc1`, the results for the pKa in data set [1] and in data set [2] were 5.57 and 8.65, respectively. This molecule yielded a Monocation species in data set [3] of 88.78%.

`FCC/N=C/Nc1ccc(-c2c[nH]cn2)cc1`: the values for the pKa in data set [1] and in data set [2] were 5.55 and 8.12, respectively. For the same molecule, the antagonist equilibrium constant (Kb) (commonly the affinity of an antagonist, worked out from how it opposes an agonist) in data set [4] amounted to 61 nM. In addition, the Monocation species in data set [3] is recorded as 87.56%.

With `FC(F)C/N=C/Nc1ccc(-c2c[nH]cn2)cc1`, the pKa (as a rule, the negative logarithm of the acid dissociation constant) in data set [1] worked out at 4.54; in data set [2], 6.6. In addition, the Kb in data set [5] worked out at 21 nM. This molecule came in with a Monocation species in data set [3] of 54.64%.

Consider `N#C/N=C/Nc1ccc(-c2c[nH]cn2)cc1`, for which the pKa in data set [2] is less than 1; in data set [6], “Insoluble”.

`FC(F)(F)C/N=C/Nc1ccc(-c2c[nH]cn2)cc1`: the Kb in data set [7] was determined as 7.6 nM. In addition, the pKa in data set [1] amounted to 4.45; in data set [2], 6.14. Besides, in data set [3], the Monocation species was 29.5%.
